Assay outcomes as filed in PubChem.
This is a sample that favours compounds with a hit; in the whole collection about 3.3% have one here.
NRP1-CendR mod: modulators of CendR peptide binding to human neuropilin-1; hit rate 0.85% among 360,000; inhibition, % at 25 µM; FAM-RPARPAR peptide binding to NRP-1, fluorescence polarization; O14786;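 active means inhibition or corrected inhibition above about 18%, plus a signal ratio from 0.5 to 1.5, limit read from the data, passing the limit was not always enough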
SENP6 inh: blocks the human protease SENP6 | Recombinant SENP6 catalytic domain, aminoluciferin luminescence | inhibition, % at 10 µM | Q9GZR1 | hit rate 1.8% among 330,000 | AID 2599;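 active means inhibition above about 50% at the single tested dose, limit read from the data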;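 further: plate controls were DMSO wells with enzyme for no effect and DMSO wells lacking enzyme for full effect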
Target sequence (Q9GZR1 628-1112 limits assumed): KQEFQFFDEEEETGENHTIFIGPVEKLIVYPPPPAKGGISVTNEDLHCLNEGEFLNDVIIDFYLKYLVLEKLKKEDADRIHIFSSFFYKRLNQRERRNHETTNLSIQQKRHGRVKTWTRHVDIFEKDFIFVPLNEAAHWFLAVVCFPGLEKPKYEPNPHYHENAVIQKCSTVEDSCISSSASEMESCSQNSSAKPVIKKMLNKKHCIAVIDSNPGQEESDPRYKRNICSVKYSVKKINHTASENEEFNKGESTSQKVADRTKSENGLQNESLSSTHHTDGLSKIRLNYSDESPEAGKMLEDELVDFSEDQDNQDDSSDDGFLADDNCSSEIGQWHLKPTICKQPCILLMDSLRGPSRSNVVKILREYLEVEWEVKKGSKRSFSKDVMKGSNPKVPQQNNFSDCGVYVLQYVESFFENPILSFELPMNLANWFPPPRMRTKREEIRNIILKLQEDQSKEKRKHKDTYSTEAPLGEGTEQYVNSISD
SENP7 block: blocks the human protease SENP7; Q9BQF6; recombinant SENP7, Z-RLRGG-aminoluciferin luminescence, 40 min; inhibition, % at 5 µM; hit rate 1.5% among 330,000; AID 434973;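 active means inhibition above about 50% at the single test dose, limit read from the data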;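 further: plate controls were DMSO with enzyme for no effect and no enzyme buffer wells for full effect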
SENP8 block-1: SENP8 protease inhibition; Q96LD8; inhibition, % at 10 µM; purified SENP8, Z-RLRGG-aminoluciferin cleavage, luminescence; hit rate 1.2% among 330,000; in the data active means inhibition above about 50%
SENP8 block-2: inhibitors of human SENP8 protease; Q96LD8; recombinant SENP8, Nedd8 substrate fluorescence; inhibition, % at 20 µM; hit rate 0.64% among 360,000; in the data active means inhibition mostly above about 40%, no sharp cut-off; inactive means mostly below about 27%
SENP1 FRET inh: inhibitors of human SENP1 SUMO protease catalytic domain. Q9P0U3. recombinant SENP1 catalytic domain, CyPet-SUMO1-YPet FRET cleavage. inhibition, % at 10 µM. hit rate 0.21% among 360,000. AID 624204;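 active means inhibition at least 30% at 10 µM, raw YFP signal under a set limit, fluorescence ratio 0.5 to 1.5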;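 further: 0% = enzyme with DMSO and 100% = no enzyme wells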
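Test system: hSENP1 catalytic domain, recombinant; Amount: 20 pM final SENP1 enzyme; Medium: Tris pH 8 buffer plus EDTA, NaCl, BME, BSA, NP40, catalase; Schedule: 50 min enzyme reaction, room temperature, light-protected; Technique: FRET fluorescence in CFP and YFP emission channels; Controls: no-enzyme wells low, DMSO-plus-enzyme wells high control.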
SENP8 conf: confirmation of human SENP8 protease inhibitors; shares compounds with SENP7 block; Recombinant SENP8, Z-RLRGG-aminoluciferin luminescence, 60 min; inhibition, % at 12.5 µM; hit rate 40% among 6,200;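 active means mean inhibition across replicates above about 50%, limit read from the data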
SENP6 conf: human SENP6 inhibition, confirmed; hit rate 58% among 6,200; shares compounds with SENP7 block; inhibition, % at 12.5 µM; recombinant SENP6, Z-RLRGG-aminoluciferin luminescence
SENP7 confirm: confirmation of human SENP7 protease inhibitors; inhibition, % at 12.5 µM; shares compounds with SENP7 block; recombinant SENP7, Z-RLRGG-aminoluciferin luminescence, 40 min; hit rate 69% among 6,200
Casp3 select: caspase-3 inhibition (SENP selectivity assay); hit rate 60% among 6,200; shares compounds with SENP7 block; AID 488918; inhibition, % at 12.5 µM; purified caspase-3, Z-DEVD-aminoluciferin luminescence, 60 min;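 active means mean inhibition above about 50%, limit read from the data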;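 further: plate controls were enzyme with DMSO for no effect and wells without caspase-3 for full effect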
Luc interf: interferes with luciferase luminescence in SENP counter-screen; shares compounds with SENP7 block; Pre-incubated SENP8/Z-RLRGG-aminoluciferin, luciferase luminescence interference; inhibition, % at 12.5 µM; hit rate 39% among 6,200; AID 488919;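 active means mean inhibition above about 50% when retested at one dose, limit read from the data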;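 further: plate controls were DMSO wells with completed reaction for no effect and substrate without enzyme for full effect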
Numbers without * were called inactive; i = inactive; nt = no result given.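 How the source made its calls, unless noted: active means mean inhibition above about 50% in the one-dose retest (limit read from the data); inactive means the rest.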

SMILES | NRP1-CendR mod | SENP6 inh | SENP7 block | SENP8 block-1 | SENP8 block-2 | SENP1 FRET inh | SENP8 conf | SENP6 conf | SENP7 confirm | Casp3 select | Luc interf
O=C(O)c1cccc(NC(=O)c2cccc(S(=O)(=O)N3CCCCC3)c2)c1 | -6 | 77* | 78* | 64* | 9 | 3 | 79* | 77* | 94* | 42 | 66*
O=C(/C=C/c1ccccc1Cl)Nc1cccc(O)c1 | 2 | 98* | 96* | 94* | 13 | 1 | 96* | 97* | 102* | 91* | 96*
O=c1c2cc(-c3ccccc3)sc2nc2n1CCC2 | nt | 75* | 72* | 69* | nt | nt | 19 | 69* | 92* | 31 | -4
O=C(NCC[C@H]1CC[C@@H](NC(=O)C2CCOCC2)[C@@H](CO)O1)Nc1ccc(Cl)cc1 | 2 | nt | nt | nt | 14 | 2 | nt | nt | nt | nt | nt
COc1oc(-c2ccccc2)nc1C(F)(F)F | 16 | 7 | 71* | 2 | -2 | 1 | -18 | -6 | -9 | 5 | -4
CCn1c(=S)sc2c(=O)n(CC(=O)Nc3cccc(Cl)c3)c(C)nc21 | -4 | -10 | 12 | -12 | 17 | 1 | nt | nt | nt | nt | nt
CSc1ccccc1NC(=O)Nc1ccc(F)c(Cl)c1 | -1 | 77* | 87* | 68* | 13 | 2 | 1 | 76* | 96* | 68* | 72*
CCc1ccc(OC(=O)Nc2ccccc2)cc1 | 9 | 86* | 38 | 78* | 4 | 1 | 91* | 91* | 98* | 82* | 78*
COc1ccc(OCc2ccc(C(=O)O)cc2)cc1 | 7 | 84* | 68* | 51* | 31 | 1 | 81* | 76* | 94* | 62* | 78*
CC(=O)COc1ccc(-c2csnn2)cc1 | 6 | -22 | -5 | -3 | 5 | 0 | nt | nt | nt | nt | nt
CN(C(=O)c1ccco1)c1nnc(C23CC4CC(CC(C4)C2)C3)s1 | 0 | 0 | 3 | -3 | 2 | 2 | nt | nt | nt | nt | nt
COc1cccc(C(C(=O)NC2CCCC2)N2CCN(c3cc(C)nc4ccccc34)CC2)c1OC (configuration not stated) | 2 | nt | nt | nt | -3 | 2 | nt | nt | nt | nt | nt
Cc1sc(NC(=O)c2sc3nc4c(C)cccc4cc3c2N)c(C#N)c1C | -99 | 15 | 9 | 4 | -50 | -22 | nt | nt | nt | nt | nt
O=C(NCCN1CCOCC1)C(=O)NCC1OCCN1S(=O)(=O)c1ccc(Cl)cc1 (configuration not stated) | 2 | nt | nt | nt | 7 | -1 | nt | nt | nt | nt | nt
O=C(Nc1cccc(O)c1)c1cc(-c2cccs2)on1 | 2 | 94* | 75* | 85* | 17 | 2 | 94* | 94* | 100* | 92* | 95*
O=C(O)c1ccc(COc2ccccc2Cl)cc1 | -3 | 72* | 31 | 57* | 2 | 0 | 8 | 66* | 91* | 85* | 70*
O=C(COC(=O)c1cccnc1Cl)c1ccc(OC(F)F)cc1 | 7 | 24 | 86* | 71* | 8 | 0 | -2 | 77* | 97* | 89* | 78*
Cc1csc(-c2coc3cc(O)cc(C)c3c2=O)n1 | -13 | 95* | 4 | 91* | 6 | -3 | 43 | 92* | 98* | 90* | 27
CCOC(=O)/C(=N\Nc1ncnc2ccccc12)c1ccc(C)cc1 | -4 | 61* | 25 | 62* | 30 | 0 | -24 | 56* | 78* | 6 | 20
CC1=NN(C(N)=S)C(=O)C1N=Nc1ccc([N+](=O)[O-])cc1 (configuration not stated) | -1 | 90* | 89* | 87* | 26 | 5 | 26 | 5 | -3 | -4 | -8
